The source of these data is ChEMBL document CHEMBL4359883, “4(1H)-quinolone derivatives overcome acquired resistance to anti-microtubule agents by targeting the colchicine site of β-tubulin” (Eur J Med Chem, 2019).

pIC50: −log10 of the molar value. Calls of active or inactive are those of the source. The rule behind the calls is not given here.

Data set [1] can be described thus: Toxicity in Balb/c mouse xenografted with human KBtax cells assessed as serum AST level at 8 mg/kg, ip administered 3 times per week and measured after 21 days (reference value: 94.2 +/- 12.5 IU/L). Conditions: in vivo, 504 h. The data set is classed as organism-based. A general note: In xenograft studies the graft and the host belong to different species.
The next data set is filed under the species Homo sapiens. Put plainly: Induction of morphological changes in human KBtax cells assessed as disruption of mitotic spindle arrangement at 30 nM after 6 hrs by DAPI staining based confocal microscopic analysis. The data set is classed as functional, cell-based. A digest of the protocol:
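Cells exposed for 6 h, fixed in 3.7% paraformaldehyde, permeabilized with 0.1% Triton X-100. Stained with anti-α-tubulin (1:1000) overnight at 4 °C, FITC secondary 1 h at 37 °C, nuclei counterstained with DAPI. Imaged by confocal laser scanning microscopy.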

Another data set has as its system MDA-MB-231. Put plainly: Antitumour activity against human MDA-MB-231 cells xenografted in Balb/c mouse assessed as […] at 8 mg/kg, ip administered three times per week and measured on day 35 (reference value: 218 +/- 20.9 mm3). The format is functional. A digest of the protocol: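 MDA-MB-231 tumours established in the right flank of 6-week-old BALB/c nude mice. Compound dissolved in DMSO was given ip three times weekly, with a DMSO vehicle group. Tumour volume calculated as 0.5W²L, measured before each dose and compared on day 35.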

Data set [2] is described as follows: Toxicity in Balb/c mouse xenografted with human KBtax cells assessed as serum ALT level at 8 mg/kg, ip administered 3 times per week and measured after 21 days (reference value: 32.7 +/- 4.8 IU/L). The data set is classed as organism-based. Particulars: in vivo, 504 h.
The target of data set [3] is Tubulin alpha (Homo sapiens) (UniProt P0DPH7+P68366+Q71U36+P68363+Q9BQE3+Q6PEY2+A6NHL2+Q9NY65). The data set is described as follows: Induction of microtubule depolymerization in human NCI-H1975 cells assessed as increase in alpha tubulin soluble form by immunoblot analysis. The data set is classed as cell-based. The method in brief: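 Lysate spun at 16,000 rpm for 15 min at room temperature. Soluble (monomer) and particulate (polymer) fractions immunoblotted for α-tubulin.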
On the technique in general: Immunoblotting shows a protein as a band on a membrane.

Data set [4] concerns CL1-0. The data set is described as follows: Cell cycle arrest in human CL1-0 cells assessed as increase in cell population at sub-G1 phase after 24 hrs by propidium iodide-staining based flow cytometry. The format is functional. A digest of the protocol: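 Cells treated for 24 h, then trypsinized and fixed overnight in ice-cold 70% ethanol. Stained for 30 min with propidium iodide (10 µg/mL) plus RNase (20 µg/mL), and DNA content measured by flow cytometry. Mean ± SD.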
In general terms: In flow cytometry, cells or beads pass a laser one at a time.

The target of another data set is Tubulin (Homo sapiens) (UniProt P68371+Q9H4B7+P0DPH7+P68366+Q13509+Q71U36+P04350+Q3ZCM7+P07437+P68363+Q9BQE3+Q6PEY2+Q13885+Q9BVA1+Q9BUF5). The data set is described as follows: Binding affinity to tubulin (unknown origin) assessed as increase in Beta-col fragment production at 100 uM after 30 mins by coomassie brilliant blue staining based trypsin proteolysis assay. The data set is classed as protein-complex assay. A digest of the protocol: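 Tubulin (1 mg/mL) preincubated with 100 µM compound for 30 min at 30 °C in 0.1 M MES, 1 mM MgCl2, 1 mM EGTA, pH 6.9. Trypsin added at 25 µg/mL (1:40 w/w) for 10 min on ice. Fragments resolved on 15% SDS-PAGE, stained with Coomassie and quantified by densitometry.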

The subject of data set [5] is NCI-H1975. Put plainly: Induction of apoptosis in human NCI-H1975 cells assessed as cleaved caspase 9 after 24 hrs by immunoblotting analysis. The format is functional, cell-based.
Another data set relates to COLO 205. Put plainly: Antiproliferative activity against human COLO205 cells assessed as reduction in cell viability after 72 hrs by MTS assay. The data set is classed as functional, cell-based. Conditions: COLO 205, 72 h. A digest of the protocol: (§1)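 Cells plated at 2000/well, cultured overnight, then exposed to a range of compound concentrations for 72 h. MTS reagent added for 1–4 h at 37 °C and absorbance read at 490 nm. Cultured in RPMI 1640 or DMEM with 10% heat-inactivated FBS under 5% CO2. Data are the mean of three determinations.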

The test system of data set [6] is NCI-H1975. Put plainly: Induction of mitotic arrest in human NCI-H1975 cells assessed as cyclin A at 40 to 80 nM after 24 hrs by immunoblotting analysis. The data set is classed as functional, cell-based.
Data set [7] relates to NCI-H1975. Put plainly: Antitumour activity against human NCI-H1975 cells xenografted in Balb/c mouse assessed as reduction in tumour size at 4 mg/kg, ip administered 3 times per week and measured on day 25 (reference value: 1749 +/- 234.5 mm3). The format is functional.
Another data set deals with PC-3. The data set is described as follows: Antiproliferative activity against human PC3 cells assessed as reduction in cell viability after 72 hrs by MTS assay. The format is functional, cell-based. Particulars: PC-3, 72 h. The method in brief:
as §1

Data set [8] concerns NCI-H1975. Put plainly: Induction of apoptosis in human NCI-H1975 cells assessed as increase in cytochrome c level in cytosol at 40 to 80 nM after 24 hrs by immunoblotting analysis. The format is functional, cell-based.
The subject of data set [9] is CL1-0. The data set is described as follows: Antiproliferative activity against human CL1-0 cells assessed as reduction in cell viability after 72 hrs by MTS assay. Conditions: CL1-0, 72 h. The data set is classed as functional, cell-based. The method in brief:
as §1

Data set [10] deals with CL1-0. Put plainly: Induction of apoptosis in human CL1-0 cells assessed as bax protein expression after 24 hrs by immunoblotting analysis. The data set is classed as functional, cell-based.
The next data set addresses Tubulin (Sus scrofa) (UniProt P02554+P02550). Put plainly: Inhibition of porcine tubulin at 5 uM in presence of GTP measured every minute for 1 hr by microplate reader analysis. The data set is classed as protein assay.

Tubulin (Sus scrofa), sequence (P02550 whole entry, looked up): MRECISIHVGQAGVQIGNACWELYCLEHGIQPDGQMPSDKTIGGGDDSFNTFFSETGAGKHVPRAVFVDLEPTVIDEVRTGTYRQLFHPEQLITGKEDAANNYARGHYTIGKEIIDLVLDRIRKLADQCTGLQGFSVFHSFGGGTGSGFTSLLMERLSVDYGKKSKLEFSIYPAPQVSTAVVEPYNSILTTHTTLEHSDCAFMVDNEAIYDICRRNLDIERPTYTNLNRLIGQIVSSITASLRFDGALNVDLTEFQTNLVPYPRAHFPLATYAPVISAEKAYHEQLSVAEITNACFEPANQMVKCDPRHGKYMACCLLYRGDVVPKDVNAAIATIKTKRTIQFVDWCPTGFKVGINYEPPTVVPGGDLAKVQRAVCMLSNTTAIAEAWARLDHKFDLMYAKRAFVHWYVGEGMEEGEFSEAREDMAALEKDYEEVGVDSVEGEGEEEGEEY
Tubulin (Sus scrofa), sequence (P02554 whole entry, looked up): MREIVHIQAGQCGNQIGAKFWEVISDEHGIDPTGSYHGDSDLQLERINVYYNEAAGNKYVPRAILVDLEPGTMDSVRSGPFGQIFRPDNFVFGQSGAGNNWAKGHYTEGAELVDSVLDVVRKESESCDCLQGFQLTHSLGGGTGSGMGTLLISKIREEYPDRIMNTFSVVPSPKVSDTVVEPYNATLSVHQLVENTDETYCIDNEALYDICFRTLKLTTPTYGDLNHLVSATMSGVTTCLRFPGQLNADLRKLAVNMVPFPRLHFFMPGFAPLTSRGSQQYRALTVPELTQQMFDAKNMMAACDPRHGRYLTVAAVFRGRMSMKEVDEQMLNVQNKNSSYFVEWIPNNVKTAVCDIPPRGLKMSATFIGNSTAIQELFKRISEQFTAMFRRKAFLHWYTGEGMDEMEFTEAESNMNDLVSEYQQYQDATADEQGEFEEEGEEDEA

Turning to `CCOC(=O)c1ccc2[nH]c(-c3cccc(F)c3)cc(=O)c2c1`, the results for the Activity (in data set [1]; with MDA-MB-231; in data set [2]) were 120.7 IU/L, 73.6 mm3 and 64 IU/L, respectively. Also, the result in the data set listed under Homo sapiens was Active.
For orientation: pIC50 means the negative decadic logarithm of the IC50, by convention in mol/L. For `CCOC(=O)c1ccc2nc(-c3ccccc3)cc(O)c2c1`, the outcome (in data set [3]; on Tubulin (Homo sapiens); with NCI-H1975 [8]) was Active. Moreover, the Activity result was “Dose-dependent effect” in the data set with CL1-0 [4], “Dose-dependent effect” in the data set with NCI-H1975 [5], 871.3 mm3 in the data set with NCI-H1975 [7] and “Dose-dependent effect” in the data set on CL1-0 [10]. Besides, the pIC50 with COLO 205 was 7.24; in the data set with PC-3, 7.35; with CL1-0 [9], 7.80. Besides, the outcome with NCI-H1975 [6] was inactive. For the same compound, on Tubulin (Sus scrofa), the “tubulin inhibition call (active/not active)” value is “Active”.
